This note sets out measurements from ChEMBL document CHEMBL5143728, “Next-Generation Diprovocims with Potent Human and Murine TLR1/TLR2 Agonist Activity That Activate the Innate and Adaptive Immune Response” (J Med Chem, 2022).

In one test the target is Toll-like receptor 1/2 (Homo sapiens, UniProt O60603+Q15399). In words: Agonist activity at TLR1/TLR2 in human THP-1 derived macrophages assessed as stimulation of TNF alpha release measured for 4 hrs by ELISA based assay relative to diprovocim-1. Also noted: Activity: concentration or dose not given beside the values. It is filed as cell-based. In outline:
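THP-1 cells differentiated with 100 nM PMA in RPMI/10% FBS for 24 h, washed, then rested 24 h in fresh medium. Seeded at 0.5 × 10⁵ cells/well and exposed to graded compound concentrations for 4 h, with final DMSO held at 0.1%. LPS served as positive control and DMSO as negative control. Supernatant human TNF-α was read by ELISA. EC50 from duplicate means.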

Test [1] addresses Toll-like receptor 1/2 (Mus musculus) (UniProt Q9QUN7+Q9EPQ1). In words: Agonist activity at TLR1/TLR2 in wild type C57BL/6J mouse macrophages assessed as stimulation of TNF alpha release measured for 4 hrs by ELISA based assay relative to diprovocim-1. The class given is cell-based. Further details: Activity: concentration or dose not given beside the values. The note with it: Macrophage, filed as agonist. In a few lines: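 Thioglycolate-elicited peritoneal macrophages from wild type C57BL/6J mice, harvested by PBS lavage 4 d after i.p. 4% thioglycolate. Cultured in DMEM/10% FBS at 37 °C, 5% CO2, seeded at 1 × 10⁵ cells/well and exposed to graded compound concentrations for 4 h, with final DMSO ≤0.5% held constant. LPS served as positive control. Supernatant mouse TNF-α was read by ELISA. EC50 from duplicate means.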

Take `CC(C)(C)OC(=O)C(=O)NCC(=O)OCCCCCCCCCCCCNC(=O)[C@@H]1CN(C(=O)c2ccc(C(=O)N3C[C@@H](C(=O)N[C@H]4C[C@@H]4c4ccccc4)[C@H](C(=O)N[C@H]4C[C@@H]4c4ccccc4)C3)cc2)C[C@H]1C(=O)N[C@H]1C[C@@H]1c1ccccc1`: the Activity was 110% on Toll-like receptor 1/2 (filed as agonist) and 400% in test [1].

In the case of `O=C(COCc1ccccc1)OCCCCCCCCCCCCNC(=O)[C@@H]1CN(C(=O)c2ccc(C(=O)N3C[C@@H](C(=O)N[C@H]4C[C@@H]4c4ccccc4)[C@H](C(=O)N[C@H]4C[C@@H]4c4ccccc4)C3)cc2)C[C@H]1C(=O)N[C@H]1C[C@@H]1c1ccccc1`, the Activity came to 130% at Toll-like receptor 1/2 (filed as agonist) and 220% in test [1].

For the compound `CSCC[C@H](NC(=O)OC(C)(C)C)C(=O)OCCCCCCCCCCCCNC(=O)[C@@H]1CN(C(=O)c2ccc(C(=O)N3C[C@@H](C(=O)N[C@H]4C[C@@H]4c4ccccc4)[C@H](C(=O)N[C@H]4C[C@@H]4c4ccccc4)C3)cc2)C[C@H]1C(=O)N[C@H]1C[C@@H]1c1ccccc1`, the Activity was 100% at Toll-like receptor 1/2 (filed as agonist) and 150% in test [1].

As to `CC(C)(C)Oc1ccc(C(=O)OCCCCCCCCCCCCNC(=O)[C@@H]2CN(C(=O)c3ccc(C(=O)N4C[C@@H](C(=O)N[C@H]5C[C@@H]5c5ccccc5)[C@H](C(=O)N[C@H]5C[C@@H]5c5ccccc5)C4)cc3)C[C@H]2C(=O)N[C@H]2C[C@@H]2c2ccccc2)cc1`, the Activity on Toll-like receptor 1/2 was less than 50%; in test [1] it was 150%.

On to `NCC(=O)OCCCCCCCCCCCCNC(=O)[C@@H]1CN(C(=O)c2ccc(C(=O)N3C[C@@H](C(=O)N[C@H]4C[C@@H]4c4ccccc4)[C@H](C(=O)N[C@H]4C[C@@H]4c4ccccc4)C3)cc2)C[C@H]1C(=O)N[C@H]1C[C@@H]1c1ccccc1`, for which the Activity (on Toll-like receptor 1/2 (filed as agonist); in test [1]) was 100% in each case.

Turning to `CNC(=O)CCCCCCCCCCCNC(=O)[C@@H]1CN(C(=O)c2ccc(C(=O)N3C[C@@H](C(=O)N[C@H]4C[C@@H]4c4ccccc4)[C@H](C(=O)N[C@H]4C[C@@H]4c4ccccc4)C3)cc2)C[C@H]1C(=O)N[C@H]1C[C@@H]1c1ccccc1`, the Activity at Toll-like receptor 1/2 (filed as agonist) is 120%; in test [1], 150%.

For the compound `CC(C)(C)OCC(=O)OCCCCCCCCCCCCNC(=O)[C@@H]1CN(C(=O)c2ccc(C(=O)N3C[C@@H](C(=O)N[C@H]4C[C@@H]4c4ccccc4)[C@H](C(=O)N[C@H]4C[C@@H]4c4ccccc4)C3)cc2)C[C@H]1C(=O)N[C@H]1C[C@@H]1c1ccccc1`, the Activity on Toll-like receptor 1/2 (filed as agonist) came to 100%; in test [1], 230%.

In the case of `CC(C)(C)OC(=O)CCOCCOCCOCCNC(=O)CCCCCCCCCCCNC(=O)[C@@H]1CN(C(=O)c2ccc(C(=O)N3C[C@@H](C(=O)N[C@H]4C[C@@H]4c4ccccc4)[C@H](C(=O)N[C@H]4C[C@@H]4c4ccccc4)C3)cc2)C[C@H]1C(=O)N[C@H]1C[C@@H]1c1ccccc1`, the values for the Activity (on Toll-like receptor 1/2 (filed as agonist); in test [1]) were 100% and 140%, respectively.

In the case of `CC(C)(C)OC(=O)NCCOCCOCCOCCOCCC(=O)OCCCCCCCCCCCCNC(=O)[C@@H]1CN(C(=O)c2ccc(C(=O)N3C[C@@H](C(=O)N[C@H]4C[C@@H]4c4ccccc4)[C@H](C(=O)N[C@H]4C[C@@H]4c4ccccc4)C3)cc2)C[C@H]1C(=O)N[C@H]1C[C@@H]1c1ccccc1`, the figures for the Activity (at Toll-like receptor 1/2 (filed as agonist); in test [1]) were 90% and 150%, respectively.

Turning to `COC(=O)CNC(=O)OCCCCCCCCCCCCNC(=O)[C@@H]1CN(C(=O)c2ccc(C(=O)N3C[C@@H](C(=O)N[C@H]4C[C@@H]4c4ccccc4)[C@H](C(=O)N[C@H]4C[C@@H]4c4ccccc4)C3)cc2)C[C@H]1C(=O)N[C@H]1C[C@@H]1c1ccccc1`, the Activity (at Toll-like receptor 1/2 (filed as agonist); in test [1]) was 90% in each case.

As to `CC(C)(C)OC(=O)c1ccc(C(=O)OCCCCCCCCCCCCNC(=O)[C@@H]2CN(C(=O)c3ccc(C(=O)N4C[C@@H](C(=O)N[C@H]5C[C@@H]5c5ccccc5)[C@H](C(=O)N[C@H]5C[C@@H]5c5ccccc5)C4)cc3)C[C@H]2C(=O)N[C@H]2C[C@@H]2c2ccccc2)cc1`, the Activity at Toll-like receptor 1/2 (filed as agonist) stood at 90%; in test [1] it was 190%.

Regarding `Cc1ccc(S(=O)(=O)n2cnc(C[C@H](NC(=O)OC(C)(C)C)C(=O)OCCCCCCCCCCCCNC(=O)[C@@H]3CN(C(=O)c4ccc(C(=O)N5C[C@@H](C(=O)N[C@H]6C[C@@H]6c6ccccc6)[C@H](C(=O)N[C@H]6C[C@@H]6c6ccccc6)C5)cc4)C[C@H]3C(=O)N[C@H]3C[C@@H]3c3ccccc3)c2)cc1`, the Activity at Toll-like receptor 1/2 (filed as agonist) turned out to be 90%; in test [1] it was 110%.

For the compound `O=C(O)CCCCCCCCCCCNC(=O)[C@@H]1CN(C(=O)c2ccc(C(=O)N3C[C@@H](C(=O)N[C@H]4C[C@@H]4c4ccccc4)[C@H](C(=O)N[C@H]4C[C@@H]4c4ccccc4)C3)cc2)C[C@H]1C(=O)N[C@H]1C[C@@H]1c1ccccc1`, the Activity came out at 100% on Toll-like receptor 1/2 (filed as agonist) and 110% in test [1].

Turning to `[N-]=[N+]=NCCCCCCCCCCCCNC(=O)[C@@H]1CN(C(=O)c2ccc(C(=O)N3C[C@@H](C(=O)N[C@H]4C[C@@H]4c4ccccc4)[C@H](C(=O)N[C@H]4C[C@@H]4c4ccccc4)C3)cc2)C[C@H]1C(=O)N[C@H]1C[C@@H]1c1ccccc1`, the figures for the Activity (at Toll-like receptor 1/2; in test [1]) were 30% and 50%, respectively.

Take `CC(C)(C)OC(=O)N[C@@H](CCCCNC(=O)OCC1c2ccccc2-c2ccccc21)C(=O)OCCCCCCCCCCCCNC(=O)[C@@H]1CN(C(=O)c2ccc(C(=O)N3C[C@@H](C(=O)N[C@H]4C[C@@H]4c4ccccc4)[C@H](C(=O)N[C@H]4C[C@@H]4c4ccccc4)C3)cc2)C[C@H]1C(=O)N[C@H]1C[C@@H]1c1ccccc1`: the values for the Activity (at Toll-like receptor 1/2 (filed as agonist); in test [1]) were 100% and 200%, respectively.

In the case of `O=C(CNC(=O)c1ccc(C(=O)O)cc1)OCCCCCCCCCCCCNC(=O)[C@@H]1CN(C(=O)c2ccc(C(=O)N3C[C@@H](C(=O)N[C@H]4C[C@@H]4c4ccccc4)[C@H](C(=O)N[C@H]4C[C@@H]4c4ccccc4)C3)cc2)C[C@H]1C(=O)N[C@H]1C[C@@H]1c1ccccc1`, the figures for the Activity (on Toll-like receptor 1/2 (filed as agonist); in test [1]) were 100% and 60%, respectively.

For the compound `CC(C)(C)OC(=O)N[C@@H](CCC(=O)OCc1ccccc1)C(=O)OCCCCCCCCCCCCNC(=O)[C@@H]1CN(C(=O)c2ccc(C(=O)N3C[C@@H](C(=O)N[C@H]4C[C@@H]4c4ccccc4)[C@H](C(=O)N[C@H]4C[C@@H]4c4ccccc4)C3)cc2)C[C@H]1C(=O)N[C@H]1C[C@@H]1c1ccccc1`, the Activity worked out at 100% on Toll-like receptor 1/2 (filed as agonist) and 210% in test [1].

Regarding `CC(C)(C)OC(=O)COCCCCCCCCCCCCNC(=O)[C@@H]1CN(C(=O)c2ccc(C(=O)N3C[C@@H](C(=O)N[C@H]4C[C@@H]4c4ccccc4)[C@H](C(=O)N[C@H]4C[C@@H]4c4ccccc4)C3)cc2)C[C@H]1C(=O)N[C@H]1C[C@@H]1c1ccccc1`, the Activity on Toll-like receptor 1/2 (filed as agonist) came to 100%; in test [1], 270%.

As for `O=C(CNC(=O)OCc1ccccc1)OCCCCCCCCCCCCNC(=O)[C@@H]1CN(C(=O)c2ccc(C(=O)N3C[C@@H](C(=O)N[C@H]4C[C@@H]4c4ccccc4)[C@H](C(=O)N[C@H]4C[C@@H]4c4ccccc4)C3)cc2)C[C@H]1C(=O)N[C@H]1C[C@@H]1c1ccccc1`, the Activity turned out to be 100% at Toll-like receptor 1/2 (filed as agonist) and 410% in test [1].

On to `CC(C)(C)OC(=O)N[C@@H](Cc1ccccc1)C(=O)OCCCCCCCCCCCCNC(=O)[C@@H]1CN(C(=O)c2ccc(C(=O)N3C[C@@H](C(=O)N[C@H]4C[C@@H]4c4ccccc4)[C@H](C(=O)N[C@H]4C[C@@H]4c4ccccc4)C3)cc2)C[C@H]1C(=O)N[C@H]1C[C@@H]1c1ccccc1`, for which the Activity worked out at 100% at Toll-like receptor 1/2 (filed as agonist) and 220% in test [1].

As for `CC(C)(C)OC(=O)N[C@@H](CSCc1ccccc1)C(=O)OCCCCCCCCCCCCNC(=O)[C@@H]1CN(C(=O)c2ccc(C(=O)N3C[C@@H](C(=O)N[C@H]4C[C@@H]4c4ccccc4)[C@H](C(=O)N[C@H]4C[C@@H]4c4ccccc4)C3)cc2)C[C@H]1C(=O)N[C@H]1C[C@@H]1c1ccccc1`, the Activity on Toll-like receptor 1/2 (filed as agonist) was found to be 100%; in test [1], 200%.

`O=C(CNC(=O)OCC(Cl)(Cl)Cl)OCCCCCCCCCCCCNC(=O)[C@@H]1CN(C(=O)c2ccc(C(=O)N3C[C@@H](C(=O)N[C@H]4C[C@@H]4c4ccccc4)[C@H](C(=O)N[C@H]4C[C@@H]4c4ccccc4)C3)cc2)C[C@H]1C(=O)N[C@H]1C[C@@H]1c1ccccc1`: the Activity at Toll-like receptor 1/2 (filed as agonist) was determined as 100%; in test [1], 300%.

On to `CC(=O)NCC(=O)OCCCCCCCCCCCCNC(=O)[C@@H]1CN(C(=O)c2ccc(C(=O)N3C[C@@H](C(=O)N[C@H]4C[C@@H]4c4ccccc4)[C@H](C(=O)N[C@H]4C[C@@H]4c4ccccc4)C3)cc2)C[C@H]1C(=O)N[C@H]1C[C@@H]1c1ccccc1`, for which the values for the Activity (on Toll-like receptor 1/2 (filed as agonist); in test [1]) were 90% and 180%, respectively.

Turning to `O=C(CNC(=O)OCC1c2ccccc2-c2ccccc21)OCCCCCCCCCCCCNC(=O)[C@@H]1CN(C(=O)c2ccc(C(=O)N3C[C@@H](C(=O)N[C@H]4C[C@@H]4c4ccccc4)[C@H](C(=O)N[C@H]4C[C@@H]4c4ccccc4)C3)cc2)C[C@H]1C(=O)N[C@H]1C[C@@H]1c1ccccc1`, the values for the Activity (on Toll-like receptor 1/2 (filed as agonist); in test [1]) were 100% and 170%, respectively.

As for `C#CCCCCCCCCCCCCNC(=O)[C@@H]1CN(C(=O)c2ccc(C(=O)N3C[C@@H](C(=O)N[C@H]4C[C@@H]4c4ccccc4)[C@H](C(=O)N[C@H]4C[C@@H]4c4ccccc4)C3)cc2)C[C@H]1C(=O)N[C@H]1C[C@@H]1c1ccccc1`, the Activity on Toll-like receptor 1/2 (filed as agonist) turned out to be 120%; in test [1], 180%.

Regarding `O=C(O)c1ccc(C(=O)NCCOCCCCCCCCCCCCNC(=O)[C@@H]2CN(C(=O)c3ccc(C(=O)N4C[C@@H](C(=O)N[C@H]5C[C@@H]5c5ccccc5)[C@H](C(=O)N[C@H]5C[C@@H]5c5ccccc5)C4)cc3)C[C@H]2C(=O)N[C@H]2C[C@@H]2c2ccccc2)cc1`, the Activity at Toll-like receptor 1/2 (filed as agonist) amounted to 100%; in test [1], 50%.
